Measured values taken from ChEMBL document CHEMBL3297691, “Development and bioorthogonal activation of palladium-labile prodrugs of gemcitabine” (J Med Chem, 2014).
Blank lines part the entries; values can stand above or below the compound they belong to. The source made the active and inactive calls. No cut-off for these calls is given here.

Columns and labels:
[1] = Cytotoxicity against human MIAPaCa2 cells after 5 days by PrestoBlue assay; format: functional, cell-based; conditions: MIA PaCa-2, 96 h, in the assay text read “4 days” for “5 days”
[2] = Cytotoxicity against human BxPC3 cells after 5 days by PrestoBlue assay; format: functional, cell-based; conditions: BXPC-3, 96 h, in the assay text read “4 days” for “5 days”
[3] = Prodrug conversion in phosphate buffered saline assessed as gemcitabine retention time at 100 uM after 6 to 24 hrs by HPLC analysis in presence of palladium-resins; format: physicochemical; conditions: buffer
Summary of the method: (§1)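 Prodrug at 100 μM in PBS (300 mOsm/kg, pH 7.4) was shaken at 1400 rpm and 37 °C with Pd0-resins (1 mg/mL, 4.4% w/w Pd; [Pd0] 400 μM). Samples were taken at 0, 6 and 24 h for reverse-phase HPLC with UV at 280 nm: water/acetonitrile with 0.1% formic acid, 95:5 to 5:95 over 3 min.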

[4] = Cytotoxicity against human MIAPaCa2 cells after 4 days by PrestoBlue assay; conditions: MIA PaCa-2, 96 h
BXPC-3 [5] = assay: Cytotoxicity against human BxPC3 cells at 30 nM up to 120 hrs by IncuCyte ZOOM analysis; format: functional, cell-based
Summary of the method: (§2)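 BxPC-3 cells in RPMI with 10% FBS and 2 mM L-glutamine were treated once at 30 nM. Wells were imaged every 3 h for 5 d (120 h) by IncuCyte ZOOM inside the incubator (37 °C, 5% CO2). Confluence came from image analysis; n = 3, ± SD.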

[6] = Toxicity in human BxPC3 cells assessed as cell growth at 30 nM up to 120 hrs by IncuCyte ZOOM analysis; format: cell-based; conditions: bxpc-3, 120 h, 0.03 µM; summary of the method: as §2
BXPC-3 [7] = assay: Cytotoxicity against human BxPC3 cells at 10 to 100 nM after 5 days by PrestoBlue assay in presence of palladium-resins; format: functional, cell-based
Summary of the method: (§3)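 BxPC-3 (RPMI; 2,500 cells/well) or Mia PaCa-2 (DMEM; 1,000 cells/well) in 10% FBS and 2 mM L-glutamine were grown 48 h, then given fresh medium with compound (3, 10, 30, 100, 300 nM), with or without Pd0-resins (0.67 mg/mL), in 0.1% DMSO. After 5 days at 37 °C and 5% CO2, PrestoBlue (10% v/v) was added for 60 min; fluorescence ex 540/em 590 nm, normalized to DMSO wells; n = 3.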

[8] = Prodrug conversion in phosphate buffered saline assessed as formation of gemcitabine at 100 uM after 24 hrs by HPLC analysis in presence of palladium-resins; format: physicochemical; conditions: buffer; summary of the method: as §1
[9] = Cytotoxicity against human BxPC3 cells at 10 to 100 nM after 5 days by PrestoBlue assay; format: cell-based; conditions: bxpc-3, 120 h, 0.1 µM; summary of the method: as §3
[10] = Cytotoxicity against human MIAPaCa2 cells at 30 to 300 nM after 5 days by PrestoBlue assay; format: cell-based; conditions: mia paca-2, 120 h, 0.3 µM; summary of the method: as §3
MIA PaCa-2 = assay: Cytotoxicity against human MIAPaCa2 cells at 30 to 300 nM after 5 days by PrestoBlue assay in presence of palladium-resins; format: functional, cell-based; summary of the method: as §3
BXPC-3 [11] = assay: Cytotoxicity against human BxPC3 cells at 100 nM after 5 days by PrestoBlue assay in presence of palladium-resins; format: functional, cell-based; summary of the method: as §3
[12] = Prodrug conversion in phosphate buffered saline assessed as compound retention time at 100 uM after 6 to 24 hrs by HPLC analysis in presence of palladium-resins; format: physicochemical; conditions: buffer; summary of the method: as §1
[13] = Cytotoxicity against human BxPC3 cells after 4 days by PrestoBlue assay; conditions: BXPC-3, 96 h
Danio rerio = species on record: Danio rerio; assay: Prodrug conversion in zebrafish yolk assessed as formation of rhodamine 110 at 5 uM after 24 hrs by fluorescence microscopic analysis in presence of palladium-resins; conditions: in vivo
[14] = Toxicity in human MIAPaCa2 cells assessed as induction of DNA damage by measuring phosphorylated gamma-H2AX level at 300 nM after 24 hrs by immunofluorescence analysis in presence of palladium-resins; format: cell-based; conditions: mia paca-2, 24 h, 0.3 µM
Summary of the method: (§4)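 Mia PaCa-2 cells (2,000/well, DMEM) were grown 48 h, then treated 24 h at 300 nM in 0.1% DMSO, with or without Pd0-resins (0.67 mg/mL). The prodrug–resin mix was preincubated 24 h at 37 °C before addition. Cells were fixed in 4% paraformaldehyde and permeabilized with 0.1% Triton X-100. Staining used rabbit anti-phospho-H2AX Ser139 (1:400, 1 h, RT), then Alexa 488 secondary, Hoechst and phalloidin. Imaged by confocal microscopy.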

[15] = Prodrug conversion in phosphate buffered saline assessed as half life of formation of gemcitabine at 100 uM by HPLC analysis in presence of palladium-resins; format: physicochemical; conditions: buffer
[16] = Toxicity in human MIAPaCa2 cells assessed as induction of DNA damage by measuring phosphorylated gamma-H2AX level at 300 nM after 24 hrs by immunofluorescence analysis; format: cell-based; conditions: mia paca-2, 24 h, 0.3 µM; summary of the method: as §4

Compound: C#CCOC(=O)OC[C@H]1O[C@H](n2ccc(N)nc2=O)C(F)(F)[C@@H]1O
- EC50 [2]: 13 nM
- EC50 [4]: 45 nM

Compound: Nc1ccn([C@H]2O[C@H](COC(=O)OCc3ccccc3)[C@@H](O)C2(F)F)c(=O)n1
- EC50 [1]: 29 nM
- EC50 [2]: 12 nM

Compound: C=CCOC(=O)Nc1ccn(C2O[C@H](CO)[C@@H](O)C2(F)F)c(=O)n1 (single isomer, unassigned)
- Activity (BXPC-3 [5]): Active
- Activity [6]: 100%
- EC50 [1]: 900 nM
- Activity (BXPC-3 [7]): Active
- Drug metabolism [8]: Active
- Activity [9]: Non-toxic
- Activity [10]: Non-toxic
- Activity (MIA PaCa-2): Active
- Activity (BXPC-3 [11]): Active
- Retention_time [12]: 2.56 min
- EC50 [13]: 335 nM

Compound: O=C(Nc1ccc2c(c1)Oc1cc(NC(=O)OCc3ccccc3)ccc1C21OC(=O)c2ccccc21)OCc1ccccc1
- Drug metabolism (Danio rerio): metabolite_notdetected

Compound: C=CCOC(=O)OC[C@H]1O[C@H](n2ccc(N)nc2=O)C(F)(F)[C@@H]1O
- EC50 [1]: 27 nM
- EC50 [2]: 22 nM

Compound: O=C(Nc1ccn([C@H]2O[C@H](CO)[C@@H](O)C2(F)F)c(=O)n1)OCc1ccccc1
- EC50 [1]: 94 nM
- Activity (BXPC-3 [11]): inactive
- Retention_time [12]: 2.96 min
- EC50 [13]: 253 nM

Second part, led by results:

- Retention_time [3]: 0.93 min
Compound: Nc1ccn([C@@H]2O[C@H](CO)[C@@H](O)C2(F)F)c(=O)n1 [GEMCITABINE]
- EC50 [1]: 2000 nM
- EC50 [2]: 10 nM

- Drug metabolism (Danio rerio): metabolite_detected
Compound: C#CCOC(=O)Nc1ccc2c(c1)Oc1cc(NC(=O)OCC#C)ccc1C21OC(=O)c2ccccc21

- Drug metabolism [8]: Active
- Retention_time [12]: 2.45 min
- t1/2 [15]: < 6 h
Compound: C#CCOC(=O)Nc1ccn([C@H]2O[C@H](CO)[C@@H](O)C2(F)F)c(=O)n1
- Activity (BXPC-3 [5]): Active
- Activity [6]: 100%
- EC50 [1]: 1400 nM
- Activity (BXPC-3 [7]): Active
- Activity [14]: Toxic
- Activity [9]: Non-toxic
- Activity [10]: Non-toxic
- EC50 [2]: 237 nM
- Activity (MIA PaCa-2): Active
- Activity (BXPC-3 [11]): Active
- Activity [16]: Non-toxic
